# Data reported in ChEMBL document CHEMBL1130344, “Discovery of TBC11251, a potent, long acting, orally active endothelin receptor-A selective antagonist” (J Med Chem, 1997).
# The source made the active and inactive calls. The calls are words filed in the database; no cut-off is given here.
# How the values were obtained:
# [1] = test system: Rattus norvegicus; assay: The compound was tested in vivo for percent inhibition in ET-1 challenge in rats at 15 mg/kg; not active; format: functional, organism-based; design: dose 15 mg/kg
# In short: (§1)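 Male Sprague–Dawley rats (250–350 g) were cannulated (femoral artery/vein) under methohexital, then restrained conscious with 60 min recovery. Autonomic blockade used iv atropine methyl nitrate 3 mg/kg plus propranolol 2 mg/kg. Vehicle was 1 M Tris base or sodium bicarbonate.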
# [2] = Oral bioavailability in rat; format: ADME, organism-based; conditions: in vivo
# In short: (§2)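 Rats (48 h post-surgery recovery) received 20–50 mg/kg at 1 mL/kg iv or 10 mL/kg po. Serial caudal-vein blood samples were taken over 24 h, and plasma was stored at -20 °C until assay. Bioavailability came from comparing dose and AUC.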
# [3] = Serum half life in rat; format: ADME, organism-based; in short: as §2
# [4] = molecular target: T1, Endothelin-1 receptor (Homo sapiens, UniProt P25101); assay: In vitro inhibition of endothelin binding to human Endothelin A receptor using [125I]-labeled ET-1 competition assay
# T1 sequence (P25101 whole entry): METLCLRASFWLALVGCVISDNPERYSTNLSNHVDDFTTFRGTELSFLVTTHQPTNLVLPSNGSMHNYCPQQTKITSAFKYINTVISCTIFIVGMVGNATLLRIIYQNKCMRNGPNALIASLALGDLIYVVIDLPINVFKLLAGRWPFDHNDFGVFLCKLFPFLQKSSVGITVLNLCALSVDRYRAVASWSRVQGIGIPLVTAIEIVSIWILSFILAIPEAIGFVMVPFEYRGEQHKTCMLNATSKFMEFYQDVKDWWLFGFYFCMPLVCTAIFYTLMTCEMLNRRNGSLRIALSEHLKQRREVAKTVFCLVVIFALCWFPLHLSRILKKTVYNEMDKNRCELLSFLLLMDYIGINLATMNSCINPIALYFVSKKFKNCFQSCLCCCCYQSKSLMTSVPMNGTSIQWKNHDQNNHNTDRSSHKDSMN
# In short: (§3)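 Membranes in 30 mM HEPES pH 7.4 with 150 mM NaCl, 5 mM MgCl2 and 0.05% bacitracin: […] for ET_B (ET_B from COS 7 cells transfected with human ET_B DNA). Competition against 4 pM [125I]ET-1, 0.25% DMSO final, in triplicate, for 16–18 h at 24 °C. Nonspecific binding with 100 nM ET-1. Bound radioactivity gamma-counted after centrifugation.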
# [5] = molecular target: T2, Endothelin receptor type B (Homo sapiens, UniProt P24530); assay: In vitro inhibition of endothelin binding to human Endothelin B receptor using [125I]-labeled ET-1 competition assay; in short: as §3
# T2 sequence (P24530 whole entry): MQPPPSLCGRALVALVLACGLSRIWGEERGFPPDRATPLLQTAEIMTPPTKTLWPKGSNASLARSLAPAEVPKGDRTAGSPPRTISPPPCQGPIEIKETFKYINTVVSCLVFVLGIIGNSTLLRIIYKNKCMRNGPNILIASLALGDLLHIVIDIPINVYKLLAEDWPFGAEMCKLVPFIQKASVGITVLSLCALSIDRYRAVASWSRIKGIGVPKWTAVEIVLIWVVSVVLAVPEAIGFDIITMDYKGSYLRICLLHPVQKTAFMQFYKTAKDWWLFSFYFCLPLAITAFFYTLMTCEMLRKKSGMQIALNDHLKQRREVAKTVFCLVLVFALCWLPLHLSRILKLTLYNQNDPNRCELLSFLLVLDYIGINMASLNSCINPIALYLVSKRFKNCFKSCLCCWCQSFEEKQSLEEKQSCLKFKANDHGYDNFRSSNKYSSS
# [6] = Phosphoinositol hydrolysis in TE671 or transfected cos 7 cells; format: functional, cell-based; conditions: read-out: pA2 (converted)
# In short: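 TE 671 or transfected COS 7 cells were grown to confluence, then labelled for 16 h with [3H]myoinositol in inositol-free RPMI with 10% inositol-free FCS at 37 °C, 6% CO2. They were preincubated 10 min in LiCl-containing HEPES buffer pH 7.4 ± test compound, then given ET-1 at varying concentrations for 45 min. Inositol phosphates were extracted with ice-cold methanol (Berridge method), and well protein was measured by BCA.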
# [7] = test system: Rattus norvegicus; assay: The compound was tested in vivo for percent inhibition in ET-1 challenge in rats at 15 mg/kg; format: functional; in short: as §1
# [8] = test system: Rattus norvegicus; assay: The compound was tested in vivo for percent inhibition in ET-1 challenge in rats at 60 mg/kg; format: functional; in short: as §1
# [9] = molecular target: T1, Endothelin-1 receptor; assay: Binding affinity against human Endothelin A receptor
# [10] = test system: Rattus norvegicus; assay: In vivo efficacy in acute hypoxia induced pulmonary hypertension in rats following intravenous administration; format: functional, organism-based
# [11] = Oral bioavailability in dog; format: ADME, organism-based, Canis lupus familiaris; conditions: in vivo
# In short: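 Dogs (7 days post-surgery recovery) were dosed iv at 1 mL/kg via the right saphenous vein, or by oral gavage at 2 mL/kg plus an aqueous flush after overnight fasting. Routes were crossed over 7 days later. Plasma levels were followed over 24 h, and bioavailability came from comparing dose and AUC.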
# [12] = test system: Rattus norvegicus; assay: In vivo efficacy in acute hypoxia induced pulmonary hypertension in rats following oral administration; format: functional, organism-based
# [13] = The serum half life of the compound; format: ADME, cell-free
SMILES,IC50 [4] [nM],IC50 [5] [nM],further results
Cc1ccc(NC(=O)c2sccc2S(=O)(=O)Nc2onc(C)c2Cl)cc1,–,–,inhibition [1]: inactive; bioavailability [2]: 0%; half-life [3]: < 0.5 h
Cc1cc2c(cc1CC(=O)c1sccc1S(=O)(=O)Nc1noc(C)c1Cl)OCO2,–,3900,Kb [6]: 3.39 nM
Cc1noc(NS(=O)(=O)c2ccsc2C(=O)Nc2ccc3c(c2)OCO3)c1Br,–,–,inhibition [1]: inactive; bioavailability [2]: 0%; half-life [3]: < 0.5 h
Cc1noc(NS(=O)(=O)c2ccsc2C(C)(O)Cc2ccc3c(c2)OCO3)c1Cl (stereo not given),22200,> 100000,–
Cc1noc(NS(=O)(=O)c2ccsc2C(Cc2ccc3c(c2)OCO3)N(C)C)c1Cl (stereo not given),21000,> 100000,–
Cc1noc(NS(=O)(=O)c2ccsc2/C(Cc2ccc3c(c2)OCO3)=N\O)c1Cl,1100,4200,–
COc1cc(C#N)c(NC(=O)c2sccc2S(=O)(=O)Nc2onc(C)c2Cl)cc1OC,–,–,bioavailability [2]: 2%; inhibition in vivo at 15 mg/kg [7]: 50%; half-life [3]: < 0.15 h
Cc1noc(NS(=O)(=O)c2ccsc2C(=O)Cc2ccc3c(c2)OCO3)c1C,–,27200,–
Cc1noc(NS(=O)(=O)c2ccsc2C(=O)NC(=O)c2ccc3c(c2)OCO3)c1Br,887,37200,–
Cc1noc(NS(=O)(=O)c2ccsc2C(=O)c2ccc3c(c2)OCO3)c1Br,2000,15400,–
CC#N.Cc1noc(NS(=O)(=O)c2ccsc2C(=O)Cc2cc3c(cc2C#N)OCO3)c1Cl,1.3,723,Kb [6]: 10 nM; inhibition in vivo at 15 mg/kg [7]: 52%
COc1ccc(NC(=O)c2sccc2S(=O)(=O)Nc2onc(C)c2Cl)c(C)c1,–,–,half-life [13]: < 9 min; inhibition in vivo at 15 mg/kg [7]: 33%
Cc1cc2c(cc1CC(=O)c1sccc1S(=O)(=O)Nc1onc(C)c1C)OCO2,–,–,bioavailability [2]: 100%; inhibition in vivo at 15 mg/kg [7]: 33%; half-life [3]: 7 h
Cc1noc(NS(=O)(=O)c2ccsc2C(=O)N2CCN(Cc3ccc4c(c3)OCO4)CC2)c1Cl,19600,–,–

# Continued by falling IC50 [4], values first:
IC50 [4] [nM],IC50 [5] [nM],SMILES,further results
123,2100,Cc1noc(NS(=O)(=O)c2ccsc2C2(Cc3ccc4c(c3)OCO4)OCCO2)c1Cl,–
56,15700,Cc1noc(NS(=O)(=O)c2ccsc2C(O)Cc2ccc3c(c2)OCO3)c1Cl (stereo not given),–
30,19100,COc1cccc(CC(=O)c2sccc2S(=O)(=O)Nc2onc(C)c2Cl)c1,–
27,29200,Cc1ccc(CC(=O)c2sccc2S(=O)(=O)Nc2onc(C)c2C)cc1,–
20,–,Cc1ccc(CC(=O)c2sccc2S(=O)(=O)Nc2onc(C)c2Br)cc1,–
18,7000,Cc1noc(NS(=O)(=O)c2ccsc2C(=O)Cc2ccc3c(c2)OCO3)c1Cl,bioavailability [2]: 30%; inhibition in vivo at 60 mg/kg [8]: 41%; Kb [6]: 178 nM; half-life [3]: 1.5 h
14,–,Cc1noc(NS(=O)(=O)c2ccsc2C(=O)Cc2ccc3c(c2)OCO3)c1Br,–
10,32600,CC(=O)c1c(NC(=O)c2sccc2S(=O)(=O)Nc2onc(C)c2Cl)ccc2c1OCO2,bioavailability [2]: 27%; inhibition in vivo at 15 mg/kg [7]: 18%; half-life [3]: 2.5 h
7.2,–,Cc1ccc(C)c(CC(=O)c2sccc2S(=O)(=O)Nc2onc(C)c2Cl)c1,–
3.4,40400,Cc1noc(NS(=O)(=O)c2ccsc2C(=O)Nc2ccc3c(c2C#N)OCO3)c1Cl,bioavailability [2]: 8%; inhibition in vivo at 15 mg/kg [7]: 8%; half-life [3]: 2.5 h
3,355000,Cc1noc(NS(=O)(=O)c2ccsc2C(=O)Nc2ccc3c(c2C)OCO3)c1Cl,inhibition in vivo at 15 mg/kg [7]: 14%
1.4,9800,Cc1cc2c(cc1CC(=O)c1sccc1S(=O)(=O)Nc1onc(C)c1Cl)OCO2 [SITAXENTAN],Ki [9]: 0.43 nM; bioavailability [2]: 60%; Kb [6]: 10 nM; EC50 [10]: 0.5 mg/kg; inhibition in vivo at 15 mg/kg [7]: 41%; bioavailability [11]: 90%; EC50 [12]: 1 mg/kg; half-life [3]: 6.7 h
0.97,–,Cc1ccc(CC(=O)c2sccc2S(=O)(=O)Nc2onc(C)c2Cl)c(C)c1,–
0.76,3500,Cc1ccc(CC(=O)c2sccc2S(=O)(=O)Nc2onc(C)c2Br)c(C)c1,–
